# Results: ChEMBL document CHEMBL1641595, “Molecular modeling based approach, synthesis and in vitro assay to new indole inhibitors of hepatitis C NS3/4A serine protease” (Bioorg Med Chem, 2011)
# Legend:
# Hepacivirus hominis [1] = assay: Inhibition of HCV NS3/4A protease at 100 ug/ml after 30 mins
# Summary of the method: (§1)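 Recombinant HCV NS3/4A protease, freshly diluted to 0.5 µg/mL, was combined with test compound in DMSO. The reaction was started with FRET peptide substrate Ac-Asp-Glu-Asp(EDANS)-Glu-Glu-Abu-ψ-[COO]Ala-Ser-Lys(DABCYL)-NH2, diluted 100-fold from a DMSO stock. After 30 min at room temperature (28 °C), fluorescence was read at […]. % inhibition = 100×(Fvehicle−Fsample)/Fvehicle, with both values corrected by subtracting the substrate control.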
# Hepacivirus hominis [2] = assay: Inhibition of HCV NS3/4A protease at 50 ug/ml after 30 mins; summary of the method: as §1
# Hepacivirus hominis [3] = assay: Inhibition of HCV NS3/4A protease at 10 ug/ml after 30 mins; summary of the method: as §1
# [4] = Inhibition of HCV NS3/4A protease after 30 mins; design: species or system Hepacivirus hominis; summary of the method: as §1
inhibition (Hepacivirus hominis [1]) [%],inhibition (Hepacivirus hominis [2]) [%],inhibition (Hepacivirus hominis [3]) [%],IC50 [4] [µg/mL],Compound
84.7,82.4,53.7,9,O=C(COc1ccc(/C=C/C(=O)c2c[nH]c3ccccc23)cc1)N[C@@H](Cc1ccccc1)C(=O)O
80.9,72,40.1,19,O=C(COc1ccc(/C=C/C(=O)c2c[nH]c3ccccc23)cc1)Nc1ccc(C(=O)c2ccccc2C(=O)O)cc1
83.9,81.2,49.5,12,O=C(COc1ccc(/C=C/C(=O)c2c[nH]c3ccccc23)cc1)N[C@@H](Cc1ccc(O)cc1)C(=O)O
82.9,67.2,44.5,19,O=C(COc1ccc(/C=C/C(=O)c2c[nH]c3ccccc23)cc1)N[C@@H](Cc1c[nH]c2ccccc12)C(=O)O
73.7,57.2,22.4,29,O=C(COc1ccc(/C=C/C(=O)c2c[nH]c3ccccc23)cc1)Nc1ncncc1C(=O)O
78.7,48.5,36.4,21,O=C(COc1ccc(/C=C/C(=O)c2c[nH]c3ccccc23)cc1)N[C@@H](Cc1c[nH]cn1)C(=O)O
58.4,29.4,–,> 100,N#Cc1cncnc1NC(=O)COc1ccc(/C=C/C(=O)c2c[nH]c3ccccc23)cc1
–,–,–,0.4,CC(C)C[C@H](NC(=O)C1(Cc2ccsc2C(=O)O)Cc2ccccc2N1)C(=O)NC(CC(F)F)C(=O)C(=O)O (some centres not stated)
–,–,–,6.4,CC(=O)OCCC/C(=C1/SC(=S)N(CC(=O)O)C1=O)c1ccc(Br)cc1
51.8,22.9,–,> 100,O=C(O)COc1ccc(/C=C/C(=O)c2c[nH]c3ccccc23)cc1
